Results on six molecules are retold here after article PMC6774857 (Cell calcium, 2019).

Series [1] deals with sea urchin NAADP receptor. The note with it: sea urchin egg homogenates, cited from earlier work.
A further series deals with SKBR3 cells. Nature of the series: Microinjection of SKBR3 cells with GCaMP6M confocal Ca2+ imaging. It is filed as cell-based, human. As to conditions: for EC50 of fold-change in the intensity of the Ca2+ signal: SKBR3 cells transfected with TPC2 and GCaMP6M, concentration in the micropipette.
The subject of series [2] is sea urchin NAADP receptor. The experiment in a line: Ca2+ release from sea urchin egg homogenates. It is filed as biochemical, Strongylocentrotus purpuratus. A digest of the protocol:
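Ca2+ release measured in Strongylocentrotus purpuratus egg homogenate after adding test compound.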

For series [3], the target named is sea urchin NAADP receptor. Nature of the series: Competition-binding assay with [32P]-NAADP in sea urchin egg extracts. Also noted: species or system Strongylocentrotus purpuratus. As to conditions: read-out: IC50 competition with [32P]-NAADP.
Series [4] can be described thus: Solubility in buffered water. It is filed as physicochemical.
A further series concerns U2OS cells. The note with it: cited from earlier work.
Series [5] concerns the target sea urchin NAADP receptor. It is filed as biochemical, Strongylocentrotus purpuratus. As to conditions: read-out: IC50 for desensitization; data not shown.
Another series has as its system ascidian oocytes. As to conditions: read-out: EC50 of Ca2+ mobilization; cited from earlier work.
The target in series [6] is T1, 23 kDa NAADP binding protein(s) (Homo sapiens, UniProt Q9H910).
T1 sequence (Q9H910 1-190): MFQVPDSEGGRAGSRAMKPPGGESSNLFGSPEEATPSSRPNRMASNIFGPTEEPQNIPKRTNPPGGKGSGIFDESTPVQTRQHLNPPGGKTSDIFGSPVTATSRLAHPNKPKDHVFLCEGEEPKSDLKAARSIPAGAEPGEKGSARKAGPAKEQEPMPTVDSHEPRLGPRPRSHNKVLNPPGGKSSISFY
As to conditions: Jurkat cell extracts, 23 kDa band.

Like-named read-outs stand apart in the source and are kept apart here.

For “5-(3-(t-Boc-amino)-propyl)-NAADP [compound 3]”, in [1] (previously synthesized and tested), the “EC50 (agonist)” value is given as “micromolar range”.
Take “5-[3-(3-Azido-5-(azidomethyl)benzamido)propyl]-NAADP [AIOC-NAADP]”: the “EC50 of fold-change in the intensity of the Ca2+ signal” value with SKBR3 cells is 173 nM. In the series on SKBR3 cells (microinjection into cultured human cells, 9 data ref 56), the “Potency relative to 9” value is on record as “approximately 10 fold”. Moreover, the “Calcium released, % of the amount of calcium released by 10 μM NAADP” value in series [2] (at 1 mM) amounted to 18%. For the same molecule, the “Release of Ca2+ from sea urchin egg homogenates” value in series [2] (concentrations less than 100 μM) was “did not elicit release”. Moreover, the IC50 in [3] amounted to 6000 nM.
Consider `[N-]=[N+]=NCc1cc(N=[N+]=[N-])cc(C(=O)NCCCc2cncc(C(=O)O)c2)c1` [compound 4, 5-(3-(3-Azido-5-(azidomethyl)benzamido)propyl) nicotinic acid], for which the figures for the Solubility result in series [4] (buffered water at pH 4.5) and in series [4] (higher pH (pH ≥ 5)) were “low solubility” and “completely soluble”, respectively.
Regarding `C#Cc1nc2c(N)ncnc2n1C1OC(COP(=O)(O)OP(=O)(O)OC[C@H]2O[C@@H]([n+]3cc(N=[N+]=[N-])cc(C(=O)[O-])c3)[C@H](O)[C@@H]2O)C(O)C1OP(=O)(O)O` (some centres unmarked) [compound 9, 5-azido-8-ethynyl-NAADP], in the series with U2OS cells, the “Activity when microinjected into cultured human U2OS cells” value is listed as “active at low concentration”.
Turning to “nicotinic acid adenine dinucleotide phosphate [NAADP]”, the “EC50 of fold-change in the intensity of the Ca2+ signal” value in the series on SKBR3 cells was 22 nM. Besides, the IC50 in series [5] turned out to be 0.3 nM. Also, the EC50 (in series [1] (read-out: EC50 of Ca2+ mobilization); in the series on ascidian oocytes) was 10 to 50 nM in each case.
On to `NC(=O)c1ccc[n+]([C@H]2O[C@@H](COP(=O)([O-])OP(=O)(O)OC[C@H]3O[C@@H](n4cnc5c(N)ncnc54)[C@H](OP(=O)(O)O)[C@@H]3O)[C@H](O)[C@@H]2O)c1` [NADP], for which the “Fold higher concentrations required for similar protection compared with NAADP” value in series [6] is recorded as 40 fold.
